Assay outcomes: PubChem BioAssay, Johns Hopkins Ion Channel Center
Hits are enriched below; roughly 2.3% of the tested compounds scored in any of these assays.
TRPC4 block: inhibitors of mouse TRPC4 channel, primary screen, Fluo4 calcium, HEK293 TRPC4beta/mu-opioid cells. Short transient receptor potential channel 4 (Mus musculus), Q9QUQ5. AID 2247, 2010. hit rate 0.39% among 300,000. B-score at 10 µM. DAMGO-evoked Fluo4 calcium flux; active compounds read low;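 active = B-score over 3 SD under the library average, no early fluorescence shift, positive overall ratio signal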
Target sequence (Q9QUQ5 whole entry, looked up): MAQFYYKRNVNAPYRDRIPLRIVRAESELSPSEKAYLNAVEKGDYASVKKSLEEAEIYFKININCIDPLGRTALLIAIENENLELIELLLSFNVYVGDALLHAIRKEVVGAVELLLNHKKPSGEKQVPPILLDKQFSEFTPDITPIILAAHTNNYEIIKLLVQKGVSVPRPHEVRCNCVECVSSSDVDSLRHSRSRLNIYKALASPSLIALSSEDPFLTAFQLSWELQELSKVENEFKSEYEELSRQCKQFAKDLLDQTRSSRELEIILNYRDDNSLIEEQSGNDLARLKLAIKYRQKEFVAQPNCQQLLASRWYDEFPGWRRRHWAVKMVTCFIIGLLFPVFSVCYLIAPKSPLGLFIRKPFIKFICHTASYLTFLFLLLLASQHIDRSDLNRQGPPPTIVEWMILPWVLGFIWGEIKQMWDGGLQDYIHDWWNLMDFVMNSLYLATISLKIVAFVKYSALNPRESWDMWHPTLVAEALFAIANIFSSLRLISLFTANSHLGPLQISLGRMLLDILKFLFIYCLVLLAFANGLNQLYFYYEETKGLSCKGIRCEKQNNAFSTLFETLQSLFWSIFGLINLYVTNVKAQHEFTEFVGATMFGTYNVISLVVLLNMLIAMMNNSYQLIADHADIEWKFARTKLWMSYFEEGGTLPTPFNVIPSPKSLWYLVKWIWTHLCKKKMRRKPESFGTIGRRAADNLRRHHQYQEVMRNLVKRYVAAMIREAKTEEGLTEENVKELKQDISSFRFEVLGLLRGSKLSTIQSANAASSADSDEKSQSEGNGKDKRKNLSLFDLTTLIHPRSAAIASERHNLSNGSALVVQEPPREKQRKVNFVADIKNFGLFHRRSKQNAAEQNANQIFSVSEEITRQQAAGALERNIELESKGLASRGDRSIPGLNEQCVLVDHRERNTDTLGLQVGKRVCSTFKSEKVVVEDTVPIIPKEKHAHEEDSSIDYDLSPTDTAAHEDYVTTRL
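material = TRPC4beta/mu-opioid receptor HEK293 cell line | probe or stimulus = sequential submaximal and maximal DAMGO stimulation | compound dosing = one concentration per compound | measured by = Fluo4 Ca2+ flux fluorescence | evaluation = integrated fluorescence ratio relative to baseline, converted to per-well B score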
TRPC6 inh: mouse TRPC6 channel inhibitors, primary screen, cell-based, HEK293, membrane potential dye; AID 2553, 2010; hit rate 1.1% among 310,000; B-score at 10 µM; Short transient receptor potential channel 6 (Mus musculus), Q61143; ACh-evoked depolarization; active compounds read low;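 active = B-score under library mean minus 3 SD, initial fluorescence not abnormally high, positive integrated signal ratio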;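 note: B-score derived from integrated fluorescence ratio over the kinetic read; more negative B-score means stronger inhibition of depolarization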
TRPC6 activator: mouse TRPC6 channel activators, primary screen, cell-based, HEK293, membrane potential dye. Short transient receptor potential channel 6 (Mus musculus), Q61143. HEK293-TRPC6 membrane potential dye fluorescence; active compounds read high. B-score at 10 µM. hit rate 0.13% among 310,000. AID 2550, 2010;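 active = B-score of the integrated fluorescence ratio above library mean plus 3 SD, and starting fluorescence ratio within library mean plus 5 SD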;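 note: higher score means more depolarization so channel activation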
TRPC4 act: activators of mouse TRPC4 channel, primary screen, Fluo4 calcium, HEK293 TRPC4beta/mu-opioid cells | Short transient receptor potential channel 4 (Mus musculus), Q9QUQ5 | Fluo4 calcium fluorescence; active compounds read high | B-score at 10 µM | hit rate 0.49% among 310,000 | AID 2237, 2010;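 active = B-score above 5 SD of library B-scores, and initial fluorescence ratio not above library mean plus 5 SD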;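 note: positive B-score marks a calcium rise read as TRPC4 activation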
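Test system: HEK293 cells stably co-expressing mouse TRPC4beta and mu-opioid receptor | Schedule: Fluo4 dye loading 45 min at room temperature, 110 s recording | Measured by: Kinetic Fluo4 calcium fluorescence, 5 s baseline at 1 Hz | Evaluation: B score of integrated ratio | Controls: Buffer (low) and maximal DAMGO (high)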
TRPC4 PAM: positive allosteric modulators of TRPC4, primary screen, cell-based, mouse TRPC4beta, HEK293 mu-opioid, Fluo-4 calcium | DAMGO EC20, Fluo-4 Ca2+ flux; active compounds read high | B-score at 10 µM | Short transient receptor potential channel 4 (Mus musculus), Q9QUQ5 | hit rate 0.42% among 310,000;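 active = B-score of calcium response area above 5 SD of library B-scores, with initial fluorescence ratio within 5 SD of library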;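 note: B-score of integrated fluorescence ratio over time as area under calcium response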
TRPC4 spec 2: second check of whether TRPC6 inhibitors also affect mouse TRPC4 | shares compounds with TRPC6 inh | HEK293 TRPC4/MOR, membrane potential dye fluorescence; channel activated by saturating DAMGO dose | inhibition, % at 10 µM | hit rate 42% among 920 | AID 2776;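 active = compounds whose fluorescence signal differed from control wells by over 3 SD, either direction, in both duplicate plates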
TRPC4 spec: mouse TRPC4 modulation by TRPC6 hits, confirmation, selectivity assay for TRPC6 inhibitor project, cell-based, HEK293 TRPC4/mu-opioid, membrane potential dye; shares compounds with TRPC6 inh; membrane potential fluorescence; activity change, negative = inhibition, % at 10 µM; hit rate 61% among 920;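 active = rise or fall in signal beyond 3 SD of buffer-only wells in both replicate plates, either sign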;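 note: integrated kinetic ratio of fluorescence range over baseline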
HEK293 MPD ctr 2-1: nonspecific membrane potential effects, parental HEK293, confirmation, counter-screen for TRPC6 inhibitor project, cell-based, second counter screen; parental HEK293 membrane potential dye fluorescence; maximal acetylcholine challenge after compound addition; shares compounds with TRPC6 inh; AID 2779, 2010; signal change vs control, % at 10 µM; hit rate 31% among 920;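 active = membrane potential signal moving either way by over 3 SD of the maximum-effect control, in both duplicate plates, meaning non-specific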
HEK293 MPD ctr-1: membrane potential modulation in parental HEK293, confirmation, counter-screen for TRPC6 inhibitor project, cell-based; membrane potential signal change, % at 10 µM; shares compounds with TRPC6 inh; hit rate 60% among 920; AID 2780, 2010; parental HEK293 membrane potential dye fluorescence;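 active = membrane potential signal shifting up or down by more than 3 SD of buffer-only wells, on both duplicate plates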
HEK293 MPD ctr-2: parental HEK293 membrane potential modulation, confirmation, counter-screen for TRPC6 modulator project, cell-based. shares compounds with TRPC6 inh. membrane potential dye fluorescence. membrane potential signal change, % at 10 µM. hit rate 51% among 2,400. AID 488924, 2010;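 active = membrane potential signal moves up or down beyond 5 SD from buffer-only wells, on both duplicate plates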
HEK293 MPD ctr 2-2: second check of TRPC6 modulator effects in parental HEK293 cells. shares compounds with TRPC6 inh. membrane potential dye fluorescence; after compound, maximal acetylcholine stimulation. inhibition, % at 10 µM. hit rate 14% among 2,400;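 active = membrane potential signal drops by more than 5 SD from the mean control signal, in both duplicate plates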;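 note: plate controls were acetylcholine ECmax control wells for no effect and buffer only wells for full effect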
TRPC4 ctr mod: TRPC4 modulation by TRPC6 hit compounds, confirmation, selectivity assay for TRPC6 modulator project, cell-based, HEK293 TRPC4/mu-opioid, membrane potential dye, mouse. hit rate 69% among 2,400. shares compounds with TRPC6 inh. membrane potential fluorescence. percent change from control (negative = decrease, positive = increase), % at 10 µM;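 active = membrane potential signal moved up or down beyond 5 SD of buffer control wells, in both duplicate plates, actives on both sides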;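 note: plate controls were assay buffer wells for no effect and DAMGO maximal-effect wells for full effect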
TRPC4 ctr inh 2: second selectivity test of TRPC6 modulators against mouse TRPC4 | shares compounds with TRPC6 inh | hit rate 55% among 2,400 | inhibition, % at 10 µM | HEK293 TRPC4/mu-opioid, membrane potential dye fluorescence; stimulated with maximal-effect DAMGO;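 active = drop in membrane potential signal beyond 5 SD of the control wells in both duplicate plates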;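 note: TRPC4 counter screen for TRPC6 hits run under conditions tuned for TRPC6 not TRPC4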
TRPC6 inh conf: mouse TRPC6 channel inhibitors, confirmation, HEK293 cells, membrane potential dye, duplicate; shares compounds with TRPC6 inh; ACh-evoked depolarization; inhibition, % at 10 µM; hit rate 43% among 3,300;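 active = fluorescence ratio falls more than 5 SD below the full-stimulation control mean, in both duplicate runs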;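 note: integrated fluorescence ratio of peak minus minimum over baseline after agonist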
TRPC6 act conf: mouse TRPC6 channel activators, confirmation, HEK293 cells, membrane potential dye, duplicate. activation, % at 10 µM. shares compounds with TRPC6 inh. HEK293-TRPC6 membrane potential dye fluorescence, FDSS. hit rate 11% among 2,800;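 active = ratio signal rise beyond 5 SD above unstimulated control wells' mean, seen in both duplicate runs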;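 note: plate controls were buffer EC0 wells for no effect and acetylcholine ECmax response for full effect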
* = called active by the depositor; i = inactive; ! = not confirmed by another sample.

SMILES | TRPC4 block | TRPC6 inh | TRPC6 activator | TRPC4 act | TRPC4 PAM | others
Cc1ccc(-c2cc(-c3ccc(C)cc3)[n+](-c3ccccc3)c(-c3ccc(C)cc3)c2)cc1 | i | -8.66* | i | 82* | i | TRPC4 spec 2=41.0%*;TRPC4 spec=3.5%*;HEK293 MPD ctr 2-1=i;HEK293 MPD ctr-1=6.0%*;TRPC6 inh conf=101.4%*;TRPC6 act conf=i
COc1cccc(C2(O)CCSCC2CN(C)C)c1 (centres undefined) | i | i | i | i | i
CCCCn1c(NC(=O)c2ccc(Br)o2)c(C(=O)OCC)c2nc3ccccc3nc21 | i | i | 15.5* | i | i
O=[N+]([O-])c1ccc(N2CCCC2)cc1N/N=C1\CN2CCC1CC2 | i | -5.2* | i | i | i | HEK293 MPD ctr-2=-247.5%*;HEK293 MPD ctr 2-2=74.0%*;TRPC4 ctr mod=-41.0%*;TRPC4 ctr inh 2=85.5%*;TRPC6 inh conf=88.5%*;TRPC6 act conf=i
CN1CCC(N(C)c2nc(-c3ccc([N+](=O)[O-])cc3)nc3ccccc23)CC1 | i | -11.1* | i | i | i | HEK293 MPD ctr-2=-296.5%*;HEK293 MPD ctr 2-2=69.0%*;TRPC4 ctr mod=-55.5%*;TRPC4 ctr inh 2=57.0%*;TRPC6 inh conf=67.5%*;TRPC6 act conf=i
C/C(=N\N(C)c1ccccc1)c1c(O)[nH]c(=O)[nH]c1=O | i | i | i | i | i
Clc1ccc(OCC#CCN2CCCC2)cc1 | i | i | i | i | 24*
O=[N+]([O-])c1ccc(N2CCNCC2)cc1NCC1CCCO1 (centres undefined) | i | i | i | i | i
CN1CCN(CC#CCOc2ccc(Cl)cc2)CC1 | i | i | i | i | i
CCOC(=O)c1c(N)n(CCN2CCCCC2)c2nc3ccccc3nc12 | i | -5.87* | i | i | i | HEK293 MPD ctr-2=-135.0%*;HEK293 MPD ctr 2-2=i;TRPC4 ctr mod=-28.0%*;TRPC4 ctr inh 2=56.0%*;TRPC6 inh conf=56.5%*;TRPC6 act conf=i
CN1C(=O)N(C)C(=O)C2(Cc3cc(NC(=O)c4ccccc4)ccc3N3CCCC32)C1=O (centres undefined) | i | i | i | i | i
CCOC(C(=O)OCCCN(CC)CC)(c1ccccc1)c1ccccc1 | i | i | i | i | i
CCCCn1c(NS(=O)(=O)c2ccccc2)c(C(=O)OCC)c2nc3ccccc3nc21 | i | i | i | i | i
C[C@H]1[C@@H](c2ccccc2)O[C@@H](c2ccccc2Br)N1C | i | i | i | i | i
CC[C@@H](CO)NC(=O)[C@@H]1C=C2c3cccc4c3c(cn4C)C[C@H]2N(C)C1 | i | i | i | 154*! | i
NS(=O)(=O)OC(CCc1ccccc1)C(Cl)(Cl)Cl (centres undefined) | i | i | i | i | 12*
O=[N+]([O-])c1cc(F)c(N2CCCC2)cc1N1CCNCC1 | i | -6.9* | i | i | i | TRPC4 spec 2=48.5%*;TRPC4 spec=-28.9%*;HEK293 MPD ctr 2-1=i;HEK293 MPD ctr-1=-399.0%*;TRPC6 inh conf=i;TRPC6 act conf=i
C[N+]1(CCC(C(N)=O)(c2ccccc2)c2ccccc2)CCCCC1 | i | -9.67* | i | i | i
COc1ccc(C[C@@H]2c3cc(O)c(OC)cc3CCN2C)cc1O | i | i | i | i | 17*
COc1ccc(-n2c(O)c(C(C)=NCCc3c[nH]c4ccccc34)c(=O)[nH]c2=O)cc1 | i | i | i | i | i
CCOC(=O)C1CCN(C=C2C(=O)N(C)C(=S)N(C)C2=O)CC1 | i | -9.72* | i | i | i | TRPC4 spec 2=i;TRPC4 spec=i;HEK293 MPD ctr 2-1=i;HEK293 MPD ctr-1=i;TRPC6 inh conf=i;TRPC6 act conf=i
C=CCN(c1ccc(C(=O)N(CC)CC)cc1)S(C)(=O)=O | i | -5.57* | i | i | i | HEK293 MPD ctr-2=i;HEK293 MPD ctr 2-2=i;TRPC4 ctr mod=i;TRPC4 ctr inh 2=i;TRPC6 inh conf=i;TRPC6 act conf=i
COc1ccc(C2CN(C)CC2C(=O)c2ccc(C)cc2)cc1Cl (centres undefined) | i | i | i | i | i
CCCCn1c(N)c(C(=O)NCCN2CCOCC2)c2nc3ccccc3nc21 | i | i | i | i | i
CCN(CC)CCCOC(=O)C(OC(C)C)(c1ccccc1)c1ccccc1 | i | -9.05* | i | i | i | TRPC4 spec 2=65.5%*;TRPC4 spec=39.5%*;HEK293 MPD ctr 2-1=i;HEK293 MPD ctr-1=21.9%*;TRPC6 inh conf=57.0%*
CC(O)CNc1ccc([N+](=O)[O-])c2cccnc12 (centres undefined) | i | i | i | i | i
